High-throughput results (PubChem BioAssay)
Shown are actives, neighbours in structure and some others; about 3.8% of the full set was active somewhere.
Hep lipid drop = modulators of hepatic lipid droplet formation. hit rate 0.4% among 240,000. inhibition, % at 6.5 µM. AID 1656. AML12 mouse hepatocytes, oleate lipid droplets, BODIPY imaging;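 active means lipid droplet intensity inhibited by at least 50%, with more than 500 cells counted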
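Material: mouse AML12 hepatocyte cell line, fixed after treatment; Timing: compound with oleate, overnight; Technique: high-content imaging of BODIPY-stained droplets and DAPI nuclei; Probe or stimulus: oleate, 100 µM final; Dosing: compound at 6.5 µM only.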
NS3 helicase inh = blocks Hepatitis C virus NS3 helicase unwinding. inhibition, % at 10.9 µM. AID 1800. NS3 helicase DNA unwinding, Cy5 molecular beacon fluorescence. hit rate 0.56% among 290,000;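 active means inhibition above the mean of all tested compounds plus 3 SD, set per campaign, cut at about 35% in these data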;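 further: 0% = DMSO wells and 100% = thioflavine S control wells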
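assay system = NS3 helicase fragment of HCV | buffer or medium = MOPS pH 6.5, MgCl2, DTT, Tween20, BSA | timing = 60 min unwinding reaction at 25 °C after ATP addition | signal = Cy5 beacon fluorescence read at start and 1 h | read-out basis = % inhibition of unwinding | control set = low DMSO, high thioflavine S at 110 µM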
HSP90 refold inh = HSP90 refolding inhibition in rabbit reticulocyte lysate; luciferase refolding luminescence, 3 h; inhibition, % at 5.6 µM; hit rate 0.91% among 290,000; AID 1789;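 active means inhibition above the screen-wide mean plus 3 SD, computed separately per campaign, cut at about 16% in these data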;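 further: 0% = DMSO wells and 100% = 60 µM geldanamycin wells; inhibitors lower the luminescence because luciferase stays unfolded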
HSF-1 act = increases HSF-1 driven luciferase reporter signal; NIH3T3-HGL HSF-1 luciferase reporter, MG132, 8 h; 100% = twice DMSO control signal; activation, % at 9 µM; hit rate 1.7% among 300,000; AID 504408;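 active means mean replicate activation of at least 50% with a set share of replicates each reaching 50%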;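 further: 0% = median of the neutral control wells and 100% = twice that signal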
HSF1 inhib = HSF1 inhibition. NIH3T3-HGL HSE-luciferase, MG132-induced, luminescence 8 h; active compounds read low. activity change, negative = inhibition, % at 7.5 µM (by protocol). hit rate 0.77% among 300,000. AID 2098;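 active means more than half of replicate wells show activity change below -50%, luminescence cut by over half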;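 further: luciferase reports HSF-1 transcriptional activity via heat shock element; 0% = median of DMSO wells and -100% = zero luminescence signal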
Starred values were filed as active, the others as inactive; u = inconclusive; x = not tested or not shown.

SMILES | Hep lipid drop | NS3 helicase inh | HSP90 refold inh | HSF-1 act | HSF1 inhib
O=C(CSc1nnc(-c2ccc(F)cc2)o1)N1CCCC1 | 0 | 7 | -3 | 5 | 5
O=C(NC(=S)N1CCc2ccccc21)c1ccc(Br)o1 | 2 | -1 | 0 | 52* | 37
C(=N\Nc1nncc2ccccc12)/c1ccccn1 | -154 | -8 | 29* | 43 | 20
COCCn1c(SCc2cc(=O)n3cc(C)ccc3n2)nc2ccccc2c1=O | 6 | 8 | -1 | -4 | 4
O=c1[nH]c(-c2ccccn2)nc2sc(-c3ccccc3)cc12 | -139 | -4 | -3 | u | 68
Cc1ccc(S(=O)(=O)N2CCCC(C(=O)NCCC(C)C)C2)cc1 (stereo not drawn) | -3 | 6 | 2 | -3 | 5
Cc1cc(CNC(=O)c2ccc3oc(C(C)C)nc3c2)nn1C | -10 | -4 | -2 | 7 | 0
CCCN(CC(=O)Nc1ccc(Cl)cc1Cl)C(=O)/C=C/c1ccco1 | -9 | 2 | -2 | 64* | 50
COc1ccc(C(=O)C2CCCN(C(=O)c3ccoc3C)C2)cc1F (stereo not drawn) | -13 | 21 | 2 | 6 | 1
Cc1nonc1OCCNCCNc1ccc([N+](=O)[O-])cc1Cl | -1 | -10 | -1 | 77* | 36
Cc1ccc(C(=O)NC(=S)NCC2CCCO2)cc1 (stereo not drawn) | x | 3 | -1 | 89* | 40
COc1cccc(C(=O)N=c2sc3c(C)ccc(OC)c3n2C)c1 | -1 | x | x | 43 | 17
CNC(=O)c1cc2c(ccc3ccccc32)o1 | 27 | -1 | -1 | 58* | 30
c1ccc(SCc2nc(-c3ccncc3)no2)cc1 | -3 | 1 | -3 | 73* | 44
O=C(Nc1ccc(Br)cc1)Nc1cnccn1 | -2 | -7 | -3 | 9 | 11
CC(=O)OCCCNc1cc(Sc2ccc(C)cc2)c2nonc2c1[N+](=O)[O-] | -15 | 2 | 5 | -84 | -80*
Cc1ccccc1NC1=C(Cl)C(=O)N(C2CCCCC2)C1=O | -7 | 0 | -2 | 1 | -3
COCCNC(=O)CSC1=N/C(=C/c2ccc(Cl)c(Cl)c2)C(=O)N1c1ccccc1F | -39 | 0 | 3 | -69 | -61*
O=c1c2cc(N3CCOCC3)ccc2[nH]c(=S)n1Cc1ccc(Cl)cc1 | 9 | 0 | 5 | 56* | 17
COc1ccc(C(CC(=O)O)NS(=O)(=O)c2ccc3c(c2)NC(=O)CO3)cc1 (stereo not drawn) | -12 | 7 | -2 | -13 | -1
O=C(NC(=S)Nc1ccccn1)c1ccc([N+](=O)[O-])cc1 | 2 | 2 | -2 | 18 | -7
COc1cccc(NS(=O)(=O)c2ccc3c(c2)NC(=O)C(C)S3)c1 (stereo not drawn) | 0 | 0 | 3 | 3 | -1
CCCCn1c(NC(=O)c2ccco2)c(S(=O)(=O)c2ccc(C)cc2)c2nc3ccccc3nc21 | -14 | 3 | 7 | 137* | 58
O=C(c1ccc2c(=O)n3c(nc2c1)CCCCC3)N1CCN(c2ccccc2)CC1 | 3 | -7 | -2 | -28 | -7
Cc1cc(OCC(=O)N(Cc2ccccc2)C2CCS(=O)(=O)C2)ccc1Cl (stereo not drawn) | -26 | -12 | -2 | 8 | 4
SMILES | Hep lipid drop | NS3 helicase inh | HSP90 refold inh | HSF-1 act | HSF1 inhib
O=S(=O)(Nc1ccc(-c2ccc3nncn3n2)cc1)c1cccs1 | x | x | x | 0 | -7
COc1cc(C(=O)N2CCSCC2)ccc1OC1CCN(C(C)=O)CC1 | 0 | 15 | -2 | -66 | -55*
CC1=CC2=C(OC1N(C)C)c1cccc3cccc(c13)C2=O (stereo not drawn) | 0 | 7 | 1 | 63* | 35
O=C(Nc1ccc2oc(-c3ccncc3)nc2c1)c1ccccc1 | 8 | -10 | -2 | -1 | 4
O=C(NCc1nnc(SCc2ccc(F)cc2)n1-c1ccccc1)C12CC3CC(CC(C3)C1)C2 | -1 | 0 | 0 | 62* | 31
Cc1ccc(S(=O)(=O)N2CCN(S(C)(=O)=O)C2)cc1 | x | -4 | 0 | -70 | -63*
CCc1sc(C(=O)N2CCN(c3ccc(F)cc3)CC2)cc1C | -4 | -24 | 4 | 35 | 5
CCn1c(NC(=S)Nc2ccccc2)nc2ccccc21 | x | -22 | -2 | -69 | -60*
O=C(Nc1ccc(F)cc1)N1CCOCC1 | 1 | -4 | 0 | -64 | -53*
COc1cccc(CNCC2CCCO2)c1 (stereo not drawn) | -5 | -6 | -2 | 36 | 13
Cc1nnc(NC(=O)C2CCN(C(=O)c3ccco3)CC2)s1 | -7 | 10 | 16* | -3 | -1
Cc1[nH]nc2c1C(c1cc(Br)cs1)C(C#N)=C(N)O2 (stereo not drawn) | 1 | 17 | -3 | 70* | 65
Cc1nc2ccccc2c(=O)n1NC(=O)Cc1ccccc1 | x | -14 | -2 | x | x
CCOc1ccc(N(CC(=O)N2CCCCCC2)S(=O)(=O)c2ccc(C)cc2)cc1 | -30 | -14 | 6 | 18 | 16
OC(COCc1ccccc1F)CN1CCCCC1 (stereo not drawn) | x | x | x | -39 | -24
O=C(Nc1ccc2c(c1)OCO2)C1CCCN(c2nc3ccccc3s2)C1 (stereo not drawn) | x | -7 | 0 | 77* | 32
CC(=O)Nc1cc(C(=O)N(C)Cc2ccco2)ccc1Sc1ccc(C)cc1 | -2 | 2 | -6 | -85 | -81*
O=C(COc1ccc(F)cc1)NCCCn1ccnc1 | 13 | -15 | 6 | 10 | 4
CCOc1cc(/C=C/C(=O)c2ccc3c(c2)OCCO3)ccc1OCC(=O)N(C)C | 2 | -12 | 0 | 68* | 53
CC(C)(C)C(=O)Nc1cccc(-c2cc(-c3c(Cl)cccc3Cl)no2)c1 | -64 | -21 | 2 | 54* | 19
COc1ccc(S(=O)(=O)Cc2ccc(C(=O)NCCCN(C)c3ccccc3)o2)cc1 | x | -6 | 4 | 60* | 27
COc1ccc(CNC(=O)c2coc(=O)c3ccccc23)cc1 | 0 | -2 | 3 | 15 | 2
CC(=O)c1c(N2CCN(CCO)CC2)nc(=S)n(-c2ccccc2)c1C | 22 | -2 | -1 | -72 | -64*
Cc1ccc(OCc2nnc(SCC(=O)Nc3ccc(N4CCOCC4)cc3)o2)cc1 | -10 | 26 | -7 | 6 | -3
Cc1[nH]c2ccc(C(=O)N3CCN(c4ccc(F)cc4)CC3)cc2c1C | 0 | -11 | -2 | 4 | -5
COc1ccc(OC)c2sc(N(CCCN(C)C)C(=O)c3ccc(S(=O)(=O)N4CCc5ccccc5C4)cc3)nc12 | x | x | x | -69 | -69*
COc1ccc(N2CC(C(=O)N[C@H](C(=O)NC(C)c3ccccc3)C(C)C)CC2=O)cc1 (stereo partly drawn) | 10 | 4 | 1 | 23 | 2
Cc1cc(C)c(NC(=O)CN2C(=O)CC(C)S(=O)(=O)c3ccccc32)c(C)c1 (stereo not drawn) | -3 | -5 | -1 | -15 | -10
COc1cc(NC(=O)CN(C)S(=O)(=O)c2ccc(-c3ccc(=O)[nH]n3)s2)cc(OC)c1 | 2 | 6 | -2 | -93 | -91*
